# Assay outcomes from PubChem.
# Shown are actives, neighbours in structure and some others; about 1.8% of the full set was active somewhere.
# CHRM5 PAM: potentiates acetylcholine response at human M5 receptor | 0.3% of 360,000 active | AID 624038 | CHO-K1 hM5, Fluo-8 calcium, ACh EC20 PAM; 0% = ACh EC20, 100% = ACh EC100 | P08912 | activation, % at 3 µM;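 active = activation above the run cutoff, the mean activation of all test compounds plus 3 SD, cut at about 18% in these data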
#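 Assay system: CHO-K1 hM5 cells. Also added: acetylcholine at EC20 concentration, added after compound. Dosing: 3 µM, single dose. Times: compound preincubation 140 s before EC20 acetylcholine addition. Signal: Fluo-8 calcium fluorescence. Measure: % activation relative to EC20 and EC100 ACh responses. Repeats: singlicate, one well per test compound.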
# M4 antag: CHRM4 antagonism in calcium assay. CHO-hM4 cells, ACh EC80, Fluo-8 calcium fluorescence. inhibition, % at 3 µM. 0.73% of 360,000 active. AID 624125;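 active = inhibition above its plate's cutoff, the mean inhibition of sample wells plus 3 SD, cut at about 27% in these data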;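 also: 0% = acetylcholine EC80 with DMSO and 100% = DMSO without agonist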
# Target sequence (P08173 whole entry, looked up): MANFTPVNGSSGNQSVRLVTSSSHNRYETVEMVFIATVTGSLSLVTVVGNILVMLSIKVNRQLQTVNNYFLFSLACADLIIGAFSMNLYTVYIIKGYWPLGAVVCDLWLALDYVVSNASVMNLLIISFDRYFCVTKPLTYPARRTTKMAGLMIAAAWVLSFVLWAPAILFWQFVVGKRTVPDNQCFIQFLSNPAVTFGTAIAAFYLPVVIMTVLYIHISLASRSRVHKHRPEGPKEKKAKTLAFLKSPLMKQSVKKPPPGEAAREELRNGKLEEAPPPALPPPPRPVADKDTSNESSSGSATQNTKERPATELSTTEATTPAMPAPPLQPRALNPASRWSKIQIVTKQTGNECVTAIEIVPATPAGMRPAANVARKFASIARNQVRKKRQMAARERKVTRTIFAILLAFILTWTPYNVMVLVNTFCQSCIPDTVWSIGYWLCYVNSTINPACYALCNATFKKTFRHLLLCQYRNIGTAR
# CHRM5 antagonist: antagonists of human muscarinic M5 receptor (CHRM5) | CHO-hM5 cells, Fluo-8 calcium fluorescence, ACh EC80 | 0.59% of 360,000 active | inhibition, % at 3 µM | P08912;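 active = inhibition above a per-plate cutoff, the mean of that plate's test compounds plus 3 SD, cut at about 27% in these data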;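 also: 0% = acetylcholine EC80 with DMSO and 100% = DMSO without agonist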
# M4 PAM: positive allosteric modulators of human muscarinic M4 receptor; P08173; CHO-K1 hM4/Gqi5, Fluo-8 calcium fluorescence, ACh EC20; 0% = ACh EC20, 100% = maximal ACh; activation, % at 3 µM; 0.4% of 360,000 active; AID 624126;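 active = activation above its plate's cutoff, the mean activation of sample wells plus 3 SD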
# CHRM5 agonist: CHRM5 agonism in calcium assay. P08912. CHO-K1 hM5 cells, Fluo-8 calcium fluorescence; 0% DMSO wells, 100% maximal acetylcholine response. activation, % at 3 µM. 0.19% of 360,000 active;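 active = activation above the run's mean over test compounds plus 3 SD, cut at about 23% in these data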;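 also: signal is peak over basal fluorescence ratio across the kinetic read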
# CHRM4 agonist: CHRM4 agonism in calcium assay; P08173; CHO-K1 hM4/Gqi5, Fluo-8 calcium fluorescence; vehicle 0%, full acetylcholine response 100%; activation, % at 3 µM; 0.14% of 360,000 active; AID 624127;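 active = activation above the run mean over all test wells plus 3 SD, cut at about 32% in these data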;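 also: peak over basal fluorescence ratio per well then scaled between controls; 0% = DMSO wells and 100% = acetylcholine at EC100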
# Active calls of the source: *.
SMILES,CHRM5 PAM,M4 antag,CHRM5 antagonist,M4 PAM,CHRM5 agonist,CHRM4 agonist
Cn1c2c(c3cc([N+](=O)[O-])ccc31)CCCC2,-3,-2,-16,-5,6,1
Cc1ccc(NC(=O)Nc2ccccc2)cc1[N+](=O)[O-],-21,17,16,-27,10,19
COCn1c(-c2ccccc2)nc2ccccc21,3,-3,-12,29*,-4,1
Cc1cccc(NC(=O)COC(=O)c2cccc3c2C(=O)c2ccccc2C3=O)c1C,-18,57*,30*,-32,-2,-1
CCCCn1nnnc1C(c1ccccc1)N1CCN(c2cccc(C)c2C)CC1 (configuration not stated),-3,-14,-8,10,-2,0
CCCCC(=O)OCC(=O)C1(O)Cc2c(O)c3c(c(O)c2C(OC2CC(NC(=O)C(F)(F)F)C(O)C(C)O2)C1)C(=O)c1c(OC)cccc1C3=O (configuration not stated),-22,23,40*,-5,33*,13
COc1ccc(CCN2C(=NC(=O)C(C)C)SC3CS(=O)(=O)CC32)cc1OC (configuration not stated),2,-8,-1,-2,-2,1
COc1ccc(C(C)=O)cc1CSc1nc2cc(C(=O)O)ccc2c(=O)n1Cc1ccccc1,2,28*,7,9,1,2
CCCc1ncc(C(O)(c2ccccc2)c2ccccc2)n1C,-20,62*,59*,-18,-11,2
COc1ccc(NC(=O)NC2CCCCCCC2)cc1OC,22*,4,-2,17,-1,3
CCCc1cc(=O)oc2cc(C)cc(OC(C)C(=O)NCCN3CCOCC3)c12 (configuration not stated),-4,-26,0,4,-3,0
COc1ccc(OC)c(S(=O)(=O)N2CCCCCC2)c1,8,6,-7,10,-5,0
COc1ccc(N2C(=O)CSC23C(=O)N2c4c(cccc43)C(C)=CC2(C)C)cc1 (configuration not stated),4,4,-3,-8,-5,-2
CCn1cc(C(=O)N(C)c2ccc(OC)cc2OC)c2cc(OC)c(OC)cc2c1=O,11,-27,0,14*,-4,2
Cn1ccnc1SCC(=O)NC1CCCCC1,-3,3,1,13,0,0
O=c1cc(-c2ccccc2)oc2cc(O)ccc12,6,-6,2,1,1,2
CC(C)C(O)(CC#CCN1CCCC1)c1ccccc1 (configuration not stated),-35,49*,42*,-26,-18,1
CN(C)c1ccc(-c2csc(C(O)c3ccc(F)c(F)c3)n2)cc1 (configuration not stated),-18,46*,37*,-15,50*,102*
COc1cccc(OCC(=O)Nc2ccncc2)c1,-6,-3,16,-3,3,7
CCOC(=O)C1C(=O)C=C(c2ccc(C)cc2)CC1c1ccccc1 (configuration not stated),-9,-3,1,-5,-6,1
O=C1c2ccccc2C(=O)N1CC(O)COc1ccc(Br)cc1 (configuration not stated),2,-5,1,-8,-4,5
CS(=O)(=O)N(Cc1ccc(C(=O)NN=C2CCCC2)cc1)c1ccccc1,-2,-1,3,3,0,1
COc1cc(/C=C2\SC(=Nc3ccccc3)N(CCc3c[nH]c4ccccc34)C2=O)ccc1OC(C)C(=O)O (configuration not stated),-1,0,3,6,-3,1
NC1=NC[C@@H](CC2CCCCC2)N1CCc1cc(C(F)(F)F)cc(C(F)(F)F)c1,-20,24,45*,-14,-3,-1
Cn1c(=O)c(C(=O)COc2ccc(C#N)cc2)c(N)n(Cc2ccccc2)c1=O,-18,-2,12,-11,38*,29
SMILES,CHRM5 PAM,M4 antag,CHRM5 antagonist,M4 PAM,CHRM5 agonist,CHRM4 agonist
CCN(CC)c1ccc(/C=C(/C#N)c2nc3ccc(C)cc3[nH]2)c(OC(C)C)c1,-18,56*,69*,-35,58*,46*
Cc1ccc(CNc2ccc(N3CCOCC3)cc2)cc1,6,-20,-1,14*,4,2
COc1cc(/C=C2\SC(=S)N(CCC(=O)Nc3ccccc3)C2=O)cc(OC)c1OC,-4,-5,6,-2,2,2
CCc1nnc(NC(=O)c2ccncc2)s1,20*,-5,-7,18*,-4,0
S=c1[nH]ncn1-c1ccccn1,6,5,-4,25*,-3,0
CCCC(=O)N1CCCC1(C)C(=O)Nc1ccc(OC(F)F)cc1 (configuration not stated),1,-5,15,5,1,0
C[N+]1(C)CCC(OC(=O)C(O)(c2ccccc2)C2CCCC2)C1 (configuration not stated),-19,99*,98*,-16,-2,0
COc1cccc(NC(=O)c2nc(S(C)(=O)=O)ncc2Cl)c1,-3,36*,18,-3,-2,-1
CCc1c(-c2ccccc2F)ncn1Cc1cccc(-c2ccccc2)c1,-17,19,11,-15,-1,11
COc1ccc(-c2nnc(SCC(=O)Nc3ccc(C(=O)O)cc3)n2-c2ccc(Cl)cc2)cc1,-3,-9,0,13*,-1,0
N#C/C(=C/c1ccc(N2CCCCC2)o1)C(=O)Nc1ccc(Cl)cc1,-26,45*,55*,-19,56*,170*
CC(Oc1ccccc1)c1nnc(SCC(=O)NC2CC2)n1C (configuration not stated),-7,1,3,20*,-4,2
CC(C)C[C@H]1CNC(=S)N1CC1CCN(CCCC2CCCCC2)CC1,-19,55*,15,-15,-3,1
O=C1NCCN/C1=C\C(=O)c1cccc(Br)c1,17,-22,-17,27,9,3
Oc1ccc(Cl)cc1C1=NNC(c2cccs2)C1 (configuration not stated),-2,3,6,-5,-1,0
O=S(=O)(Nc1cc(Sc2ncn[nH]2)c(O)c2ccccc12)c1ccccc1,-4,20,28*,-6,1,14
Cc1ccc(S(=O)(=O)N2CCCC2C(=O)NCc2ccccc2Cl)cc1 (configuration not stated),19*,2,-16,0,3,1
CC(O)(C#CCN1CCCCC1)c1ccccc1 (configuration not stated),-13,10,7,-11,-7,1
